Data taken from ChEMBL document CHEMBL4219194, “Diversity-oriented synthesis of pyrazoles derivatives from flavones and isoflavones leads to the discovery of promising reversal agents of fluconazole resistance in Candida albicans” (2018).
In brackets after ≈: the same amount, converted by molar mass.

Experiments:
Type in all cases: functional
Candida albicans [1] = assay: Antifungal activity against Candida albicans SC5314 after 48 hrs by broth microdilution method; conditions: SC5314, 48 h
Summary of the method: (§1)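 MIC80 read by broth microdilution, with fluconazole as the positive antifungal agent. Values are reported in µg/mL as means of three independent experiments. Strains: wild-type SC5314 and DSY654, which lacks the Cdr1 and Cdr2 efflux pumps.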

Candida albicans [2] = assay: Antifungal activity against CDR1 and CDR2 efflux pump deficient Candida albicans DSY654 after 48 hrs by broth microdilution method; conditions: DSY654, 48 h; summary of the method: as §1
Candida albicans [3] = assay: Antifungal activity against fluconazole-resistant Candida albicans 28A after 48 hrs by broth microdilution method
Summary of the method: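 Clinical fluconazole-resistant isolates tested in broth microdilution with the compound alone. The endpoint is MIC80, the lowest concentration giving 80% growth inhibition, in µg/mL.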

Candida albicans [4] = assay: Synergistic antifungal activity against fluconazole-resistant Candida albicans 28A after 48 hrs in presence of fluconazole by broth microdilution checkerboard method
Summary of the method: (§2)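 Checkerboard dose-response matrix on strain 28A with gradients of fluconazole and the test compound in RPMI 1640, read after 48 h at 35 °C. MIC80 is taken alone and in combination, and FICI is calculated. Synergy is FICI ≤0.5, indifference >0.5-4, and antagonism >4.0.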

Candida albicans [5] = assay: Potentiation of fluconazole-induced antifungal activity against fluconazole-resistant Candida albicans 28A assessed as fluconazole MIC80 after 48 hrs by broth microdilution checkerboard method; summary of the method: as §2
Candida albicans [6] = assay: Potentiation of fluconazole-induced antifungal activity against fluconazole-resistant Candida albicans 28A after 48 hrs by broth microdilution checkerboard method; summary of the method: as §2

Compound: COc1ccc(-c2cnn(-c3ccccc3)c2-c2ccc(O)cc2O)cc1
- MIC80 (Candida albicans [1]): > 128 µg/mL
- MIC80 (Candida albicans [2]): > 128 µg/mL
- MIC80 (Candida albicans [3]): > 128 µg/mL
- MIC80 (Candida albicans [4]): 16 µg/mL
- MIC80 (Candida albicans [5]): 2 µg/mL
- fractional inhibitory concentration index (FICI) (Candida albicans [6]): 0.141

Compound: COc1cc(O)c(-c2cc(-c3ccccc3)n(CCO)n2)c(OC)c1
- MIC80 (Candida albicans [1]): > 128 µg/mL
- MIC80 (Candida albicans [2]): 4 µg/mL (≈ 11.8 µM)
- MIC80 (Candida albicans [3]): > 128 µg/mL
- MIC80 (Candida albicans [4]): 32 µg/mL
- MIC80 (Candida albicans [5]): 2 µg/mL
- fractional inhibitory concentration index (FICI) (Candida albicans [6]): 0.266

Compound: CCn1ncc(-c2ccc(OC)cc2)c1-c1ccc(O)cc1O
- MIC80 (Candida albicans [1]): > 128 µg/mL
- MIC80 (Candida albicans [2]): > 128 µg/mL
- MIC80 (Candida albicans [3]): > 128 µg/mL
- MIC80 (Candida albicans [4]): 32 µg/mL
- MIC80 (Candida albicans [5]): 2 µg/mL
- fractional inhibitory concentration index (FICI) (Candida albicans [6]): 0.266

Compound: COc1ccc(-c2cnn(-c3ccc(OC)cc3)c2-c2ccc(O)cc2O)cc1
- MIC80 (Candida albicans [1]): > 128 µg/mL
- MIC80 (Candida albicans [2]): > 128 µg/mL
- MIC80 (Candida albicans [3]): > 128 µg/mL
- MIC80 (Candida albicans [4]): > 128 µg/mL
- MIC80 (Candida albicans [5]): > 128 µg/mL
- fractional inhibitory concentration index (FICI) (Candida albicans [6]): 2

Compound: COc1ccc(-c2cn(CCO)nc2-c2ccc(O)cc2O)cc1
- MIC80 (Candida albicans [1]): > 128 µg/mL
- MIC80 (Candida albicans [2]): > 128 µg/mL
- MIC80 (Candida albicans [3]): > 128 µg/mL
- MIC80 (Candida albicans [4]): > 128 µg/mL
- MIC80 (Candida albicans [5]): > 128 µg/mL
- fractional inhibitory concentration index (FICI) (Candida albicans [6]): 2

Compound: COc1ccc(C2=NCCNC(c3ccccc3)=C2)c(O)c1OC
- MIC80 (Candida albicans [1]): > 128 µg/mL
- MIC80 (Candida albicans [2]): > 128 µg/mL
- MIC80 (Candida albicans [3]): > 128 µg/mL
- MIC80 (Candida albicans [4]): > 128 µg/mL
- MIC80 (Candida albicans [5]): > 128 µg/mL
- fractional inhibitory concentration index (FICI) (Candida albicans [6]): 2

Compound: CCn1ncc(-c2ccc(O)cc2)c1-c1ccc(O)c(C2OC(CO)C(O)C(O)C2O)c1O (stereo not given)
- MIC80 (Candida albicans [1]): > 128 µg/mL
- MIC80 (Candida albicans [2]): > 128 µg/mL
- MIC80 (Candida albicans [3]): > 128 µg/mL
- MIC80 (Candida albicans [4]): > 128 µg/mL
- MIC80 (Candida albicans [5]): > 128 µg/mL
- fractional inhibitory concentration index (FICI) (Candida albicans [6]): 2

Compound: CCn1cc(-c2ccc(O)cc2)c(-c2ccc(O)c(C3OC(CO)C(O)C(O)C3O)c2O)n1 (stereo not given)
- MIC80 (Candida albicans [1]): > 128 µg/mL
- MIC80 (Candida albicans [2]): > 128 µg/mL
- MIC80 (Candida albicans [3]): > 128 µg/mL
- MIC80 (Candida albicans [4]): > 128 µg/mL
- MIC80 (Candida albicans [5]): > 128 µg/mL
- fractional inhibitory concentration index (FICI) (Candida albicans [6]): 2

Compound: Oc1ccc(-c2cnn(-c3ccccc3)c2-c2ccc(O)cc2O)cc1
- MIC80 (Candida albicans [1]): > 128 µg/mL
- MIC80 (Candida albicans [2]): > 128 µg/mL
- MIC80 (Candida albicans [3]): > 128 µg/mL
- MIC80 (Candida albicans [4]): > 128 µg/mL
- MIC80 (Candida albicans [5]): > 128 µg/mL
- fractional inhibitory concentration index (FICI) (Candida albicans [6]): 2

Compound: Oc1ccc(-c2cc(-c3ccccc3)n[nH]2)c(O)c1O
- MIC80 (Candida albicans [1]): 8 µg/mL (≈ 29.8 µM)
- MIC80 (Candida albicans [2]): 8 µg/mL (≈ 29.8 µM)
- MIC80 (Candida albicans [3]): > 128 µg/mL
- MIC80 (Candida albicans [4]): > 128 µg/mL
- MIC80 (Candida albicans [5]): > 128 µg/mL
- fractional inhibitory concentration index (FICI) (Candida albicans [6]): 2

Compound: Oc1ccccc1-c1cc(-c2ccccc2)nn1-c1ccccc1
- MIC80 (Candida albicans [1]): 128 µg/mL (≈ 410 µM)
- MIC80 (Candida albicans [2]): 8 µg/mL (≈ 25.6 µM)
- MIC80 (Candida albicans [3]): 128 µg/mL (≈ 410 µM)
- MIC80 (Candida albicans [4]): 128 µg/mL
- MIC80 (Candida albicans [5]): 2 µg/mL
- fractional inhibitory concentration index (FICI) (Candida albicans [6]): 1.016

Compound: COc1ccc(-n2nc(-c3c(O)cc(OC)c(OC)c3OC)cc2-c2ccccc2)cc1
- MIC80 (Candida albicans [1]): > 128 µg/mL
- MIC80 (Candida albicans [2]): > 128 µg/mL
- MIC80 (Candida albicans [3]): > 128 µg/mL
- MIC80 (Candida albicans [4]): > 128 µg/mL
- MIC80 (Candida albicans [5]): > 128 µg/mL
- fractional inhibitory concentration index (FICI) (Candida albicans [6]): 2

Compound: Oc1ccc(-c2cn[nH]c2-c2c(O)cc(O)cc2O)cc1
- MIC80 (Candida albicans [1]): > 128 µg/mL
- MIC80 (Candida albicans [2]): > 128 µg/mL
- MIC80 (Candida albicans [3]): > 128 µg/mL
- MIC80 (Candida albicans [4]): > 128 µg/mL
- MIC80 (Candida albicans [5]): > 128 µg/mL
- fractional inhibitory concentration index (FICI) (Candida albicans [6]): 2

Compound: COc1cc(O)c(C2=NCCNC(c3ccccc3)=C2)c(OC)c1
- MIC80 (Candida albicans [1]): 128 µg/mL (≈ 395 µM)
- MIC80 (Candida albicans [2]): 8 µg/mL (≈ 24.7 µM)
- MIC80 (Candida albicans [3]): 128 µg/mL (≈ 395 µM)
- MIC80 (Candida albicans [4]): 32 µg/mL
- MIC80 (Candida albicans [5]): 2 µg/mL
- fractional inhibitory concentration index (FICI) (Candida albicans [6]): 0.266

Compound: Oc1ccc(-c2cc(-c3c(O)cc(O)cc3O)[nH]n2)cc1
- MIC80 (Candida albicans [1]): > 128 µg/mL
- MIC80 (Candida albicans [2]): > 128 µg/mL
- MIC80 (Candida albicans [3]): > 128 µg/mL
- MIC80 (Candida albicans [4]): 1 µg/mL
- MIC80 (Candida albicans [5]): 0.5 µg/mL
- fractional inhibitory concentration index (FICI) (Candida albicans [6]): 0.012

Compound: COc1cc(O)c(-c2cc(-c3ccccc3)[nH]n2)c(OC)c1OC
- MIC80 (Candida albicans [1]): 64 µg/mL (≈ 196 µM)
- MIC80 (Candida albicans [2]): 2 µg/mL (≈ 6.13 µM)
- MIC80 (Candida albicans [3]): 64 µg/mL (≈ 196 µM)
- MIC80 (Candida albicans [4]): 16 µg/mL
- MIC80 (Candida albicans [5]): 2 µg/mL
- fractional inhibitory concentration index (FICI) (Candida albicans [6]): 0.266

Compound: COc1cc(O)c(-c2cc(-c3ccccc3)nn2-c2ccccc2)c(OC)c1OC
- MIC80 (Candida albicans [1]): > 128 µg/mL
- MIC80 (Candida albicans [2]): > 128 µg/mL
- MIC80 (Candida albicans [3]): > 128 µg/mL
- MIC80 (Candida albicans [4]): > 128 µg/mL
- MIC80 (Candida albicans [5]): > 128 µg/mL
- fractional inhibitory concentration index (FICI) (Candida albicans [6]): 2

Compound: OCC1OC(c2c(O)ccc(-c3n[nH]cc3-c3ccc(O)cc3)c2O)C(O)C(O)C1O (stereo not given)
- MIC80 (Candida albicans [1]): > 128 µg/mL
- MIC80 (Candida albicans [2]): 16 µg/mL (≈ 37.2 µM)
- MIC80 (Candida albicans [3]): > 128 µg/mL
- MIC80 (Candida albicans [4]): > 128 µg/mL
- MIC80 (Candida albicans [5]): > 128 µg/mL
- fractional inhibitory concentration index (FICI) (Candida albicans [6]): 2

Compound: COc1ccc(-c2cc(-c3c(O)cc(OC)cc3OC)[nH]n2)cc1
- MIC80 (Candida albicans [1]): > 128 µg/mL
- MIC80 (Candida albicans [2]): > 128 µg/mL
- MIC80 (Candida albicans [3]): > 128 µg/mL
- MIC80 (Candida albicans [4]): > 128 µg/mL
- MIC80 (Candida albicans [5]): > 128 µg/mL
- fractional inhibitory concentration index (FICI) (Candida albicans [6]): 2

Compound: COc1cc(O)c(-c2cc(-c3ccccc3)n(-c3ccccc3)n2)c(OC)c1OC
- MIC80 (Candida albicans [1]): > 128 µg/mL
- MIC80 (Candida albicans [2]): > 128 µg/mL
- MIC80 (Candida albicans [3]): > 128 µg/mL
- MIC80 (Candida albicans [4]): > 128 µg/mL
- MIC80 (Candida albicans [5]): > 128 µg/mL
- fractional inhibitory concentration index (FICI) (Candida albicans [6]): 2
